Laboratory results published in ChEMBL document CHEMBL4513216, “Probing the Open Global Health Chemical Diversity Library for Multistage-Active Starting Points for Next-Generation Antimalarials” (ACS Infect Dis, 2020).

test: Toxicity liver stage against HepG2, at 10uM; format: cell-based; parameters: test concentration 10 uM, cell line HepG2-A16-CD81EGFP; conditions: human, HepG2-A16-CD81EGFP cells; read-out: INHIBITION
Method in brief: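 Uninfected HepG2-A16-CD81EGFP cells, 3 × 10^3 per well, 1536-well, plated on prespotted compound at 10 μM final, parasite-free screening media added to match infected plates; puromycin 10 μM positive, DMSO 0.5% negative; run in parallel with 48 h PbLuc assay at 37 °C, 5% CO2; viability by CellTiter-Glo luminescence, normalized to controls.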

Row | Compound | cytotoxicity at 10 µM [%]
1 | CC(C)(O)c1cc(CC2(NCc3ccccc3Cl)COC2)no1 | 2.63
2 | CCCC(O)CN1CCC(=O)N(CCOC)Cc2ccccc21 (stereo not given) | 3.23
3 | Nc1cccnc1N1CCC(c2ccccc2)CC1 | -5.2
4 | COC(=O)CCn1ccc(=O)c2cc(F)ccc21 | 0.409
5 | O=C(CC1NC(N2CCc3ccccc32)=NC1=O)Nc1ccccc1 (stereo not given) | -1.3
6 | Cc1cnc2n(c1=O)C(CC(=O)NCc1ccccc1Cl)CS2 (stereo not given) | -7.86
7 | O=S(=O)(NCCNc1cc(-n2cccc2)ncn1)c1cccs1 | -0.582
8 | CC(C)N(C)[C@@H]1CCN(Cc2ccco2)[C@H]1Cc1ccccc1 | -7.92
9 | Cc1occc1C(=O)N1C[C@@H]2CN(S(C)(=O)=O)CCO[C@@H]2C1 | -2.63
10 | CC(C)CCN1C2(CCN(C(=O)C3(C)CC3)C2)c2ccccc2S1(=O)=O (stereo not given) | -7.42
11 | COCCNC(=O)c1cc2c(s1)CCN2S(C)(=O)=O | -5.05
12 | Cc1c(C)n(CC(O)CN2CCC(O)CC2)c2c(Cl)cccc12 (stereo not given) | -13.9
13 | O=C(NCC1CC1)C1=NOC2(CCN(Cc3ccc4c(c3)OCO4)C2)C1 (stereo not given) | -12.1
14 | CN1C(=O)C(c2cccnc2)CC12CCN(C(=O)c1cccn1C)CC2 (stereo not given) | -16.4
15 | Cc1noc([C@@H]2C[C@H]3OCC[C@H]3N(S(C)(=O)=O)C2)n1 | -9.67
16 | CC(C)CNC(=O)c1nn(C)c(NC(=O)Cc2ccccc2)c1F | -3.22
17 | CCn1cc(NC(=O)C(C)n2ncc(Cl)c2C)c(C(=O)OC)n1 (stereo not given) | 7.19
18 | Cc1cc(O)n(-c2ccc3nnc(C)n3n2)n1 | 9.24
19 | CC(=O)Nc1ncc(S(=O)(=O)Nc2ccc(F)cc2F)s1 | 11.1
20 | O=C(NCc1ccccc1)c1nnc2ccc(N3CCOCC3)cc2n1 | 11.2
21 | CNC(=O)CCc1cc(C2CCCN2S(C)(=O)=O)nc(C)n1 (stereo not given) | -0.0612
22 | CC(=O)N[C@H]1CCO[C@@H](c2cccc(NC(=O)c3cccc(F)c3)c2)C1 | 8.75

Row | Compound | cytotoxicity at 10 µM [%]
23 | Cc1ccccc1S(=O)(=O)N[C@@H]1CC[C@@H](N2CCNC(=O)C2)[C@@H]1O | 4.29
24 | CCC1CCCCN1C(=O)Cn1nc(-c2ccc(C)s2)cc(N)c1=O (stereo not given) | 2.64
25 | CNC(=O)c1cn[nH]c1C1CCN(Cc2cccc(C)c2OC)C1 (stereo not given) | -23.6
26 | Cc1ccnc(C2(C)CCCN2C(=O)c2cnccn2)n1 (stereo not given) | -34
27 | Cc1cc(C2CCCCCN2Cc2cn(C)nc2C)no1 (stereo not given) | -20.4
28 | Nc1cc(-c2cccs2)nn(CC(=O)NCC2CCCCC2)c1=O | -3.09
29 | Fc1ccc(CN2CCCC(c3nccnc3-n3ccnc3)C2)cc1 (stereo not given) | -20.4
30 | Cn1cccc1CN1CCc2c(nc(-c3ccccn3)[nH]c2=O)C1 | -10
31 | CN(Cc1nnc(C2CC2)o1)Cc1ccccc1-c1ccccc1 | 4.59
32 | Cc1noc(CNC(=O)NCC2(C)CCCc3ccccc32)n1 (stereo not given) | -1.17
33 | NC(=O)CNC(c1ccccc1)c1ccccc1 | -10.5
34 | Cc1cc(NC(=O)CNC2CCc3ncnn3C2)on1 (stereo not given) | 6.47
35 | CNC(=O)N1CCOC(C)(c2cnn(C)c2)C1 (stereo not given) | -0.717
36 | Cc1nnc(N2CCc3cnc(C(C)C)nc3C2)c(C#N)c1C | -143
37 | CCCNC(=O)CCC(=O)Nc1cc2sc(C)nc2cc1OC | 4.55
38 | CCC(C)N(C)C(=O)Nc1ccc(N2CCSCC2)cc1C (stereo not given) | -12.5
39 | Cc1sc(-c2ccco2)nc1C(=O)N(CC1CCOC1)C1CC1 (stereo not given) | 0.714
40 | Cc1nc(-c2ccco2)ccc1C(=O)NCCC(=O)N1CCCCC1 | -1.33
41 | COc1ccc(OC)c(CCC(=O)Nc2cc(C)n[nH]2)c1 | 7.3
42 | O=C(NCCCN1CCC(OC2CCCCC2)CC1)C1CCCC1 | 2.24
43 | CS(=O)(=O)CCSC1CCN(c2ccccc2F)C1=O (stereo not given) | -7.68
44 | CN1CCN(CC(NCc2cccc(O)c2)c2ccccc2)CC1 (stereo not given) | -3.89

Row | Compound | cytotoxicity at 10 µM [%]
45 | Cc1cc(C)n(-c2cncc(NCCC(=O)NC(C)C)n2)n1 | 1.06
46 | O=C(C1SCCc2sccc21)N1CC(O)C1 (stereo not given) | 9.22
47 | c1nc(N2CCCCC2Cn2cncn2)c2sccc2n1 (stereo not given) | 9.43
48 | Cc1cc(NS(=O)(=O)c2cccs2)ccc1-n1cccc1C(=O)O | -2.68
49 | COCCn1nc(C(=O)N(C)Cc2cccnc2)ccc1=O | -144
50 | CCCN(C)C(=O)c1cc(Br)cc(S(=O)(=O)N2CCOCC2)c1F | 6.83
51 | CC(C)OC(=O)CCNC(=O)Nc1cccc2ncccc12 | 1.03
52 | N#Cc1c(Cl)nsc1N1CCN(CC2CCCCC2)CC1 | -8.67
53 | COc1ccccc1N1CCC(CNS(=O)(=O)c2cccs2)C1 (stereo not given) | 5.66
54 | CC1CN(C)CCN1C(=O)Nc1nc(-c2ccc[nH]2)cs1 (stereo not given) | -1.94
55 | CCC(O)CN1CCN(C(=O)Cc2c(C)nc(C)[nH]c2=O)CC1 (stereo not given) | -19.3
56 | O=C(Cn1cc(-n2cccc2)cn1)NCC(F)(F)F | 16
57 | COc1ccc(-c2nc(C3(NC(=O)OC(C)(C)C)CCC3)no2)cn1 | 12.5
58 | CCC(O)CN1CCN(C(=O)c2ccnc(N(C)C)c2)CC1 (stereo not given) | -7.87
59 | CC(=O)N1CC[C@@H]2O[C@@H](COCc3csc(C)n3)CC[C@@H]21 | -71.7
60 | Cc1noc([C@H]2C[C@H]3OCC[C@H]3N(Cc3ccncc3)C2)n1 | -74.7
61 | CNC(=O)[C@@]12CCO[C@@H]1CCN(S(=O)(=O)c1ccccc1C)C2 | -72.8
62 | CC(=O)N1CCC2(CCN(C(=O)c3ccc(F)c(C(F)(F)F)c3)CC2)C1 | -80.4
63 | c1cnc(OCc2nnc3n2CCN(CC2CCOCC2)C3)nc1 | 4.95
64 | Cc1ccc(N2CCC3(CCN(C(=O)c4ccsc4)CC3)C2)nn1 | 4
65 | CNC(=O)CC1CC2(CCN(S(C)(=O)=O)CC2)c2ccccc21 (stereo not given) | 5.75
66 | CCn1ccnc1C1CCN(C(=O)C(O)c2ccc(Cl)cc2)CC1 (stereo not given) | -0.65

Row | Compound | cytotoxicity at 10 µM [%]
67 | CNCC(=O)N1CCCC1c1nc(C(C)C)no1 (stereo not given) | 0.983
68 | Cn1nccc1C(=O)N1CCCC1c1ccc(C(=O)N2CCOCC2)s1 (stereo not given) | -145
69 | CCN(CCN1CCCCCC1)C(=O)COc1cccnc1 | 12.6
70 | CCCN1CCC(CC(=O)N(C)C(C)c2cncs2)CC1 (stereo not given) | 2.62
71 | COc1ccc(-c2cc(C3CCOC3)c(C#N)c(N)n2)cn1 (stereo not given) | 10.2
72 | CCCc1cc(C(=O)N(Cc2cccnc2)Cc2cccnc2)[nH]n1 | -5.79
73 | Cc1c(CNCCCOc2cccnc2)c2ccccc2n1CC(N)=O | -145
74 | Cc1cccnc1CNC(=O)CC1C(=O)NCCN1CC(C)(C)C (stereo not given) | 5.48
75 | CN(C)C(C(=O)NCC1(N(C)C)CCOCC1)c1ccccc1F (stereo not given) | 2.2
76 | CCn1nc(C)cc1C(=O)NCc1nc(C)cc(C)n1 | -0.745
77 | Cc1noc(C2CCCCN2C(=O)C2CCN(C(C)C)CC2)n1 (stereo not given) | -4.62
78 | Cc1nc(CN2CCN(C(=O)C(c3ccccc3C)N(C)C)CC2)no1 (stereo not given) | 1.06
79 | O=C1NCC2(CCCN(C(=O)c3c[nH]nc3-c3cccs3)C2)O1 (stereo not given) | 8.32
80 | CCn1ncc(C(=O)N2CCCN(CCCc3ccccc3)CC2)c1C | -2.62
81 | O=C1OCCN1CCNC(=O)C1(N2CCCCC2)Cc2ccccc2C1 | -6.77
82 | CC(C)n1cnnc1CN(C)CC1CCOC1 (stereo not given) | 11.3
83 | CCCc1cc(C(=O)N2C[C@H]3CC=C(C)C[C@H]3C2)ccn1 | 0.782
84 | Cc1nccnc1-n1c(COCC(=O)O)nc2c(C)cccc21 | -6.29
85 | CCCN1CCN(Cc2cc3cc(OCC)ccc3[nH]c2=O)CC1 | -9.91
86 | CCOCCn1c(=O)n(CCC=C(C)C)c2cc(C(=O)O)cnc21 | -2.85
87 | CC(C)N1CCCC2(CCN(C(=O)CCCn3ccnc3)C2)C1=O (stereo not given) | -6.43
88 | Cc1[nH]c(=O)[nH]c(=O)c1CN1CCCC(CCc2c(F)cccc2F)C1 (stereo not given) | -7.32

Row | Compound | cytotoxicity at 10 µM [%]
89 | CNC(=O)c1cccc(CNC(=O)C2CC(=O)N(CCN(C)C)C2)c1 (stereo not given) | 1.01
90 | COc1ccc2c(c1)CCN(CCC(=O)NC1CCCCC1)CC2 | -11.4
91 | CN(C)c1nc2c(c(=O)[nH]1)CCN(C(=O)c1cccc3nccnc13)C2 | -10.7
92 | CNc1cncc(C2CCCN2C(=O)c2ccc3oc(C)cc3c2)n1 (stereo not given) | 4.52
93 | O=C(Nc1ccc(CCN2CCOCC2)cc1)C1CC1 | -10.9
94 | CC(C)c1nnc2n1CCN(C(=O)c1cc(Cl)c[nH]1)C2 | -11.4
95 | Cc1ccc(C(=O)N2CCCN(Cc3cccs3)CC2)n1C | -0.926
96 | CN(Cc1ccsc1)C(=O)c1ccc2c(c1)NC(=O)CO2 | -12.8
97 | CCS(=O)(=O)N(C)CC(=O)Nc1ccc(Br)cn1 | -0.0481
98 | Cc1cc(NC(=O)CN2CCCC2c2noc(C(C)C)n2)n(C)n1 (stereo not given) | 4.64
99 | O=C(c1cc(F)ccc1F)C1CCN(C(=O)c2ccccn2)CC1 | 2.6
100 | CN(C)c1ncc(-c2ccc(C(N)=O)cc2)c(C2CCNC2)n1 (stereo not given) | -0.892
101 | Cc1nc(CN2CCc3ncnc(-c4ccccc4)c3CC2)cs1 | -81.1
102 | CN(C)CCN1CCOCC12CCN(C(=O)C1CC1)CC2 | -7.45
103 | Cc1ccc(N2CCC3(CC2)COCCN(c2nccs2)C3)nn1 | -107
104 | CC(=O)N1CC(=O)N(c2ccccc2)CC12CCN(Cc1cccs1)C2 (stereo not given) | -11.1
105 | CCO[C@H]1CN(CC2CC2)[C@@H]2CCCO[C@H]12 | -105
106 | CN(C)C[C@]12COC[C@H]1CN(C(=O)CCc1ccccc1)C2 | -1.89
107 | O=C(NC[C@]12COC[C@H]1CN(Cc1ccncc1)C2)c1ccno1 | -72.1
108 | c1ccc(-c2ccc3nc(C4CCN(CC5CC5)CC4)nn3c2)cc1 | -7.32
109 | Cc1cc(CN2CC[C@H]3OCC[C@@]3(C(=O)NC(C)C)C2)no1 | 5.86
110 | CN(C)CCNC(=O)[C@H]1C[C@H]2CN(C(=O)NC3CCCC3)C[C@@H]1O2 | -4.2
